In ChEMBL document CHEMBL1154452, “First synthesis of novel spin-labeled derivatives of camptothecin as potential antineoplastic agents” (Eur J Med Chem, 2008):

Legend:
[1] = Stability in mouse plasma assessed as level of lactone form of compound after 2 hrs by HPLC; assay type: ADME, cell-free; conditions: read-out: Activity
How it was run: (§1)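 Incubated in plasma at 37 °C; aliquots taken at 2, 4, 6, 8 and 24 h. Protein precipitated with cold acetonitrile (-20 °C) and removed by centrifugation. Supernatant stored at -20 °C, then analysed by C-18 HPLC (methanol/water/0.1% acetic acid) with detection at 254 nm. Percent lactone = lactone level at each time point relative to t = 0 h.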

[2] = Stability in human plasma assessed as level of lactone form of compound after 2 hrs by HPLC; assay type: ADME, cell-free; conditions: read-out: Activity; how it was run: as §1
[3] = Stability in human plasma assessed as level of lactone form of compound after 24 hrs by HPLC; assay type: ADME, cell-free; conditions: read-out: Activity; how it was run: as §1
[4] = Stability in mouse plasma assessed as level of lactone form of compound after 6 hrs by HPLC; assay type: ADME, cell-free; conditions: read-out: Activity; how it was run: as §1
[5] = Stability in mouse plasma assessed as level of lactone form of compound after 4 hrs by HPLC; assay type: ADME, cell-free; conditions: read-out: Activity; how it was run: as §1
[6] = Stability in mouse plasma assessed as level of lactone form of compound after 8 hrs by HPLC; assay type: ADME, cell-free; conditions: read-out: Activity; how it was run: as §1
[7] = Stability in mouse plasma assessed as level of lactone form of compound after 24 hrs by HPLC; assay type: ADME, cell-free; conditions: read-out: Activity; how it was run: as §1
[8] = Stability in human plasma assessed as level of lactone form of compound after 8 hrs by HPLC; assay type: ADME, cell-free; conditions: read-out: Activity; how it was run: as §1
T-24 = assay: Growth inhibition of human T24 cells after 4 days by MTT assay; assay type: functional; parameters: concentration or dose not given beside the values
How it was run: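 After 4 days, MTT (5 mg/mL solution) added, 4 h further incubation, formazan dissolved in DMSO, absorbance read at 570 nm. Survival expressed as percent of untreated control wells; inhibition rates derived.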

[9] = Stability in human plasma assessed as level of lactone form of compound after 4 hrs by HPLC; assay type: ADME, cell-free; conditions: read-out: Activity; how it was run: as §1
[10] = Stability in human plasma assessed as level of lactone form of compound after 6 hrs by HPLC; assay type: ADME, cell-free; conditions: read-out: Activity; how it was run: as §1

Compound: CC[C@@]1(OC(=O)CNC(=O)C2=CC(C)(C)N(O)C2(C)C)C(=O)OCc2c1cc1n(c2=O)Cc2cc3ccccc3nc2-1
- remaining at 2 h [1]: 76.3%
- remaining at 2 h [2]: 78.7%
- remaining at 24 h [3]: 7.8%
- remaining at 6 h [4]: 43.9%
- remaining at 4 h [5]: 57.6%
- remaining at 8 h [6]: 31.8%
- remaining at 24 h [7]: 10.8%
- remaining at 8 h [8]: 34.4%
- inhibition (INH) (T-24): 34.5%
- remaining at 4 h [9]: 65.2%
- remaining at 6 h [10]: 56.1%

Compound: CC[C@@]1(OC(=O)[C@H](CC(C)C)NC(=O)C2=CC(C)(C)N(O)C2(C)C)C(=O)OCc2c1cc1n(c2=O)Cc2cc3ccccc3nc2-1
- inhibition (INH) (T-24): 16.4%

Compound: CC[C@@]1(OC(=O)[C@H](C)NC(=O)C2=CC(C)(C)N(O)C2(C)C)C(=O)OCc2c1cc1n(c2=O)Cc2cc3ccccc3nc2-1
- inhibition (INH) (T-24): 25.9%

Compound: CC[C@@]1(OC(=O)[C@H](Cc2ccccc2)NC(=O)C2=CC(C)(C)N(O)C2(C)C)C(=O)OCc2c1cc1n(c2=O)Cc2cc3ccccc3nc2-1
- inhibition (INH) (T-24): 26.4%

Compound: CC[C@@]1(OC(=O)[C@H](CCSC)NC(=O)C2=CC(C)(C)N(O)C2(C)C)C(=O)OCc2c1cc1n(c2=O)Cc2cc3ccccc3nc2-1
- inhibition (INH) (T-24): 25.5%

Compound: CC[C@@]1(O)C(=O)OCc2c1cc1n(c2=O)Cc2cc3ccccc3nc2-1 [CAMPTOTHECIN]
- remaining at 2 h [1]: 55.1%
- remaining at 2 h [2]: 61.4%
- remaining at 24 h [3]: 3.8%
- remaining at 6 h [4]: 24.5%
- remaining at 4 h [5]: 40.5%
- remaining at 8 h [6]: 10.9%
- remaining at 24 h [7]: 5.3%
- remaining at 8 h [8]: 14.6%
- inhibition (INH) (T-24): 15.4%
- remaining at 4 h [9]: 28.4%
- remaining at 6 h [10]: 19.4%

Compound: CCc1c2c(nc3ccc(OC(=O)N4CCC(N5CCCCC5)CC4)cc13)-c1cc3c(c(=O)n1C2)COC(=O)[C@]3(O)CC [IRINOTECAN]
- inhibition (INH) (T-24): 23.8%
